DNMT1 inh – blocks human DNA methyltransferase DNMT1. P26358. inhibition (reported as % activation of signal), % at 10 µM. 360,000 tested, 0.83% active. AID 588458. DNMT1 molecular beacon, Hinp1I cleavage, fluorescence; in the data active = inhibition above about 50%
Scp-1 inhibitor – inhibitors of human Scp-1 phosphatase | Q9GZU7 | Recombinant Scp1, phosphopeptide, malachite green phosphate absorbance | inhibition, % at 20 µM | 340,000 tested, 0.88% active | AID 493091;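 active = inhibition above about 50% at 20 µM, limit read from the data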;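 also: plate controls were DMSO wells with enzyme for no effect and wells lacking enzyme for full effect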
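Material – SCP-1 phosphatase catalytic domain, residues 76-261 · Buffer or medium – Acidic Tris acetate buffer with magnesium and detergent · Also added – Phospho 17-mer peptide substrate · Compound – single 20 µM dose, 1% DMSO · Times – 45 min room-temperature reaction, 5 min colour, 30 min stabiliser · Technique – Phosphate-binding colour reagent, absorbance read at 630 nm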
SUMO1 PPI mod – modulators of human SUMO1-mediated protein-protein interactions; AID 602429; P63165; SUMO1 binding to a labelled peptide, TR-FRET, 1 h; inhibition, % at 20 µM; 360,000 tested, 0.33% active; in the data active = inhibition above about 37%
Target sequence (P63165 whole entry, looked up): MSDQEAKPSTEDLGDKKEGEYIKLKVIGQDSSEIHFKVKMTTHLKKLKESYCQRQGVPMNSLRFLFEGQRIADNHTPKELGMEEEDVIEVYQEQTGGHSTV
LMPTP inh – blocks human LMPTP phosphatase; P24666; recombinant LMPTP-A, OMFP fluorogenic substrate, fluorescence intensity; inhibition, % at 20 µM; 360,000 tested, 0.22% active; AID 651560;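 active = compounds that cut the enzyme signal by at least half of the control window in the single-dose screen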;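 also: plate controls were DMSO wells with enzyme plus substrate for no effect and substrate without enzyme for full effect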
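Assay system: LMPTP-A enzyme. Input: 0.625 nM LMPTP-A final. Probe or stimulus: 400 µM OMFP. Compound dosing: single 20 µM dose. Schedule: 50 min dark incubation at room temperature. Detection: fluorescence intensity of OMFP turnover product. Read-out: percent inhibition versus substrate-only and uninhibited controls. Benchmarks: no-enzyme low control, uninhibited high control.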
GRK2 inh – inhibitors of human GRK2 displacing RNA aptamer. bead flow cytometry, FAM-aptamer displacement from GRK2. inhibition of aptamer binding, % at 10 µM. 330,000 tested, 0.59% active;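 active = inhibition of aptamer binding above 40%, roughly 3 SD of noise, on plates passing a quality check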;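 also: median bead fluorescence of bound FAM aptamer so fluorescent compounds give negative values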
STEP block – inhibitors of human striatal-enriched phosphatase STEP; P54829; recombinant STEP, OMFP fluorogenic substrate, fluorescence; inhibition, % at 20 µM; 360,000 tested, 0.25% active;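 active = inhibition at 20 µM, scaled per plate between control wells, above about 37%, limit read from the data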;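 also: 0% = DMSO with enzyme and substrate and 100% = substrate only without enzyme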
Target sequence (P54829 whole entry, looked up): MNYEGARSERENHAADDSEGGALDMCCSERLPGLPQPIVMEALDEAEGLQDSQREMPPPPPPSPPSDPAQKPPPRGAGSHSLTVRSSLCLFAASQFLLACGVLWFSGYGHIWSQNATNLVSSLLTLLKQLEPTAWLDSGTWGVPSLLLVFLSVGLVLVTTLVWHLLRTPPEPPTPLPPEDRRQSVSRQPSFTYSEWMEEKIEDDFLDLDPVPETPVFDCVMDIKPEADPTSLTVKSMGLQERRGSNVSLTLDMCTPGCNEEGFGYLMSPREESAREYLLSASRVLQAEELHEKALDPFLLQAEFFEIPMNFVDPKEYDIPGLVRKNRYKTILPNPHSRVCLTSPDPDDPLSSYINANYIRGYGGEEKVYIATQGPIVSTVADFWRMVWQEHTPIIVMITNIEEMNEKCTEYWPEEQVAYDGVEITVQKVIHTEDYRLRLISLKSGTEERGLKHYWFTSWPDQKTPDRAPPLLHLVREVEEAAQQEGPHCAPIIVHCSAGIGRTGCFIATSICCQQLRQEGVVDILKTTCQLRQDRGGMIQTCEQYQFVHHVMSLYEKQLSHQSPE
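System: STEP phosphatase, cell-free reaction; Buffer or medium: Bis-Tris pH 6.0 buffer with DTT, detergent; Incubation: 20 min at room temperature, dark; Measured by: fluorescence, 480/540 nm.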
Scp-1 conf – confirmation of human Scp-1 phosphatase inhibitors; shares compounds with Scp-1 inhibitor; recombinant SCP-1 catalytic domain, phosphate release, malachite green absorbance; inhibition, % at 20 µM; 2,500 tested, 61% active;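 also: plate controls were DMSO with enzyme for no effect and buffer wells lacking enzyme for full effect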
Scp-1 MG ctr – counter-screen for Scp-1 inhibitors: colorimetric interference; 2,500 tested, under 10 active; AID 540313; shares compounds with Scp-1 inhibitor; apparent inhibition (interference), % at 20 µM; Colorimetric interference counterscreen, malachite green absorbance 630 nm;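 also: compounds added after enzyme reaction finished so only phosphate colour detection is probed; plate controls were DMSO wells with completed Scp-1 reaction for no effect and substrate wells lacking enzyme for full effect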
Scp-1 Tm shift – binds human Scp-1, shifting its melting temperature. shares compounds with Scp-1 inhibitor. Recombinant SCP1, Sypro Orange thermal shift Tm. thermal shift relative to vanadate control, % at 40 µM. 1,500 tested, 25% active. AID 540329;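 active = substances whose mean melting-temperature shift, as a percentage of the reference inhibitor's shift, reaches about 5.3%, limit read from the data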;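 also: 0% = Tm of DMSO wells and 100% = Tm with sodium orthovanadate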
* hit, by the source's call; x = no result given. Sampled rows, rich in hits. Any-hit rate of the full collection: about 2.1%.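 The calls were made as follows, unless noted: active = inhibition of at least 30% at 20 µM; inactive = the rest.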

SMILES	DNMT1 inh	Scp-1 inhibitor	SUMO1 PPI mod	LMPTP inh	GRK2 inh	STEP block	Scp-1 conf	Scp-1 MG ctr	others
Cc1ccc(S(=O)(=O)C(C#N)c2nc3ccccc3nc2N2CC(C)OC(C)C2)cc1C (stereo not given)	-9	79*	-9	0	1	-2	-13	-19
CN1[C@@H](Cc2ccccc2)COc2cc(N3CCSCC3)ccc2S1(=O)=O	x	x	-1	-1	x	x	x	x
Cn1c(SCC(=O)N/N=C/C=C/c2ccccc2[N+](=O)[O-])nc2ccccc21	5	-10	-10	-3	0	2	x	x
O=C(C[C@H]1CC[C@@H]2[C@H](COC[C@H](O)CN2C(=O)c2cnccn2)O1)NCc1ccc(Cl)cc1	x	x	8	-1	x	x	x	x
C[C@@H](NC(=O)Cn1ccc(N)nc1=O)c1cccc2ccccc12	1	-2	-3	-2	0	-2	-24	-25
CCN1C(=NCc2cc(OC)c(OC)c(OC)c2)N[C@@H](c2cccc(C(F)(F)F)c2)C(C(=O)OC)=C1C	0	-14	-2	-2	0	-2	x	x
CCC(=O)Nc1cccc(-c2nnc(SCC(=O)NCc3ccco3)n2C)c1	1	98*	-1	-3	0	0	6	-7
CN(C)CCNC(=O)C1Cc2c(-c3ccccc3Oc3ccccc3)ccnc2O1 (stereo not given)	1	x	0	0	x	2	x	x
COc1cccc(CNC(=O)c2ccc(CS(=O)Cc3ccccc3Cl)o2)c1 (stereo not given)	0	x	5	-1	x	2	x	x
O=C(Cn1ccc2ccccc2c1=O)NCCC(=O)Nc1cccnc1	7	60*	1	0	2	4	-8	-2
Nc1nc2ccc(Cl)cc2cc1C(=O)NCCc1c[nH]c2ccccc12	x	x	0	1	x	x	x	x
COC(=O)CCCn1cc(CN2CC(N3CCN(Cc4ccccc4F)CC3)CS2(=O)=O)nn1 (stereo not given)	x	x	1	-1	x	x	x	x
CC1C[N+](=C2C=C(N3CCOCC3)CC(C)(C)C2)CC(C)O1 (stereo not given)	12	103*	-4	-1	0	-1	91*	-4	Scp-1 Tm shift=-16
CCN(C(=O)CSc1nnnn1C)C1CCS(=O)(=O)C1 (stereo not given)	2	-5	3	-2	x	-3	x	x
Cc1ccc2cc(C)c3nnc(SCC(=O)NCc4ccco4)n3c2c1	20	78*	11	1	5	2	57*	-14	Scp-1 Tm shift=-16
CSc1ccccc1NC(=O)CN(C)CC(=O)c1[nH]c(C)c(C(C)=O)c1C	3	101*	-4	-1	0	-1	-19	-24
Cc1cc(C(=O)N2CCC2(C)C(=O)NS(=O)(=O)c2cccc(OC(F)F)c2)nn1C (stereo not given)	1	x	1	-2	x	1	x	x
Cc1ccc(C(=O)Nc2cccc(C(F)(F)F)c2)cc1Nc1cncnc1	7	-1	0	0	0	-5	x	x
O=C1c2ccccc2C(c2nnnn2-c2ccc3c(c2)OCCO3)N1CCOc1ccccc1 (stereo not given)	x	x	4	-1	x	x	x	x
Cc1cc(=O)[nH]c2ccccc12	1	-10	-2	-1	1	1	x	x
COc1ccc(OC)c(NC(=O)CSc2sc3c(O)cc(=O)[nH]c3c2C#N)c1	16	70*	12	44	5	13	55*	-12	Scp-1 Tm shift=11*
FC(F)(F)Oc1ccccc1C(c1nnnn1-c1ccc2c(c1)OCCO2)N1CCN(C/C=C/c2ccccc2)CC1 (stereo not given)	-9	x	8	6	x	2	x	x
Cc1ccsc1/C=N/NC(=O)c1c[nH]c2ccccc12	-1	69*	-8	1	0	0	-14	-15
CC(CNC(=O)CC[C@H]1O[C@@H](n2ccc(=O)[nH]c2=O)[C@H](O)[C@@H]1O)c1ccccc1 (stereo not given in full)	-1	x	2	-2	x	-1	x	x
Cc1ccn2c(=O)nc(SCC(=O)NCc3ccccc3)nc2c1	3	87*	10	16	3	-1	61*	-13	Scp-1 Tm shift=5.7*
SMILES	DNMT1 inh	Scp-1 inhibitor	SUMO1 PPI mod	LMPTP inh	GRK2 inh	STEP block	Scp-1 conf	Scp-1 MG ctr	others
COc1cccc(CN2CCC(C(=O)NC(C)c3cccc4ccccc34)CC2)c1 (stereo not given)	1	x	-3	-2	x	2	x	x
C#Cc1ccc(NC(=O)C2(C)CCN2C(=O)Cc2ccc(C(C)C)cc2)cc1 (stereo not given)	-2	x	8	4	x	-1	x	x
COc1ccc(CNC(=O)C[C@H]2C[C@H](C(=O)N3CCOCC3)[C@@]3(CCC4CCCC4)c4[nH]c5cc(CCC(=O)N(C)C)ccc5c4CCN3C2=O)cc1OC	3	4	2	0	0	-1	x	x
CC1(C(=O)Nc2ccc3[nH]ncc3c2)CCN1C(=O)Cc1ccc(-c2ccccc2)cc1 (stereo not given)	-17	x	0	2	x	-1	x	x
CC(=O)c1ccc2c(c1)C1C=CCC1C(c1ccc(S(=O)(=O)N3CCOCC3)cc1)N2 (stereo not given)	-49	-1	19	3	1	-2	x	x
Cn1c(CSCc2ccc(F)cc2)nnc1SCC(=O)Nc1nccs1	3	-2	0	-2	2	-5	x	x
O=C1NC[C@@H](CCCCN2C[C@H](Cc3ccccc3)N(CC3CCCCC3)C(=O)C2=O)N(CC2CCCCC2)C1=O	x	x	-3	1	x	x	x	x
O=C(CSc1nc2sc3c(c2c(=O)n1-c1ccccc1)CCCC3)N/N=C/c1ccc(C(=O)O)cc1	-3	51*	-4	1	4	2	38*	-13	Scp-1 Tm shift=-13
COc1ccc(OC)c(/C=N/NC(=O)CC2C(=O)NN=C2C)c1 (stereo not given)	4	-2	-8	0	2	-1	2	-6
COc1cc(-c2nnc(COC(=O)c3ccc(C)o3)o2)cc(OC)c1OC	36	59*	8	6	16	13	47*	1	Scp-1 Tm shift=-3
O=C(NC1CCCCC1)C(c1ccc(F)cc1)N(Cc1ccccc1)C(=O)CN1C(=O)c2ccccc2S1(=O)=O (stereo not given)	35	7	-1	2	2	-1	x	x
CCn1nnnc1NCc1ccc(SC)cc1	-2	-1	3	0	1	-1	x	x
COc1cc2ccccc2cc1C(=O)NC(=S)Nc1ccc(C(=O)O)cc1	3	61*	7	39	12	10	52*	-14	Scp-1 Tm shift=-14

Screening results as filed in PubChem BioAssay.
